D1 mod – allosteric modulators of human D1 dopamine receptor; P21728; HEK293 D1, CRE-luciferase, dopamine EC30 potentiation; actives deviate in either direction; B-score at 10 µM; hit rate 5.9% among 58,000; AID 641;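 active means luminescence count or its row- and column-corrected plate score outside the 99.7% band of the plate's sample wells, on either side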
WNV NS2B-NS3 inh – inhibitors of West Nile virus NS2B-NS3 protease; hit rate 0.18% among 65,000; WNV NS2B-NS3 protease, fluorogenic substrate Ex360/Em465; stronger effect = lower value; AID 577; P06935; z-score (no concentration beside the values); in the data active means z-score below about -3
Target sequence (P06935 1371-1501 limits assumed): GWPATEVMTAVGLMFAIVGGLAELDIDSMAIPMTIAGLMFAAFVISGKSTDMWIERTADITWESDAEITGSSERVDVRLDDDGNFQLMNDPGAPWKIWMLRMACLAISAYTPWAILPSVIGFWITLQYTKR
Target sequence (P06935 1502-1679 limits assumed): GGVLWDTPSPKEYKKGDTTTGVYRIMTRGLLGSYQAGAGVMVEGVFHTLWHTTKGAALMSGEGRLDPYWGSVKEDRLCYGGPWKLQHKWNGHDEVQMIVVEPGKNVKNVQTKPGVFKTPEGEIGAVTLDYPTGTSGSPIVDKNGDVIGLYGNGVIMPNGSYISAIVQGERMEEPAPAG
AP ELISA ortho – orthogonal test for alternative complement pathway inhibitors | AID 1235 | Human serum alternative complement pathway, LPS-coated ELISA, C3 deposition; tested in compound mixtures | hit rate 0.08% among 62,000 | inhibition, % at 5 µM;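 active means inhibition above 30% in each of the two pooled mixtures holding the compound, so the lower value exceeds 30%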;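 further: 0% = serum in Mg-EGTA without compound and 100% = EDTA serum blank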
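Assay system: human serum alternative complement pathway, C3 deposition on LPS-coated wells; Dosing: 5 µM per compound in ten-compound mixtures; Detection: Anti-C3 ELISA, OD 450 nm; Buffer or medium: Mg2+-EGTA GVB++ buffer containing human serum at 1:15 dilution; Timing: 1 h at 37 °C; Replication: two different pools per compound.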
hDAT+cocaine – human DAT dopamine uptake with cocaine, either direction. Q01959. LLC-PK1 hDAT cells, [14C]-dopamine uptake with cocaine IC80; actives deviate in either direction. B-score at 10 µM. hit rate 1.3% among 110,000. AID 449768;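 active means Z score or B-score, a plate-position-corrected score, falls beyond the plate's 99.7% confidence bounds, in either direction; inactive means both scores lie inside the 99.7% bounds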;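 further: scored against the spread of the other compound wells on the same plate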
D1 mod confirm – D1 receptor (human) allosteric modulation, confirmed; hit rate 88% among 2,200; luminescence at 10 µM; shares compounds with D1 mod; HEK293 D1 CRE-luciferase, dopamine EC30 potentiation; stronger effect = higher value;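 active means luminescence in either of two replicates above the same-plate mean plus 3 SD of the low-dose dopamine control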
D1 no dopamine – secondary test of D1 modulators: activity without dopamine; shares compounds with D1 mod; HEK293 D1 CRE-luciferase, luminescence, no dopamine; stronger effect = higher value; luminescence at 10 µM; hit rate 0.8% among 1,900; in the data active means luminescence above about 3900
Isoprot counter – counter-screen for D1 modulators: isoproterenol response in HEK293 cells | shares compounds with D1 mod | HEK293 D1 CRE-luciferase, isoproterenol EC30 counter-screen; stronger effect = higher value | luminescence at 10 µM | hit rate 63% among 2,200 | AID 647;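 active means luminescence in either replicate above plate mean of wells with a partly effective reference agonist dose plus 3 SD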;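 further: isoproterenol raises cAMP through native beta-adrenoceptor Gs so signal bypasses D1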
* hit, by the source's call; / = not tested or not shown. Only a selection was taken, and hits are over-represented in it overall.

SMILES	D1 mod	WNV NS2B-NS3 inh	AP ELISA ortho	hDAT+cocaine	D1 mod confirm	D1 no dopamine	Isoprot counter
COc1cc(C2C(C(C)=O)=C(O)C(=O)N2CCc2ccc(OC)c(OC)c2)ccc1O (stereo unspecified)	-0.34	-0.57	22	-0.12	/	/	/
Cc1c(Cc2c(Cl)cccc2Cl)c(=O)ccn1C(C)c1ccccc1 (stereo unspecified)	/	/	/	1.3	/	/	/
O=C(O)CCCC(=O)NS(=O)(=O)c1ccc(Cl)cc1	/	/	/	-0.024	/	/	/
O=C(c1ccco1)c1cn[nH]c1-c1ccc(Cl)cc1O	0.37	-0.12	0	0.41	/	/	/
O=C(COc1ccccc1)Nc1ccccc1N1CCCCC1	3.4*	-0.37	-2	0.31	5352	/	2232
CCOc1ccc(-c2nc(S(=O)(=O)c3ccccc3)c(NCc3cccnc3)o2)cc1	5.7*	-1.3	9	-0.046	8380*	1552	3248*
COc1ccc(CCNC(=O)c2cnc3scc(C)n3c2=O)cc1OC	40*	0.0018	-2	0.73	17580*	1900	15724*
Cc1cc(OCCn2cc(/C(N)=N/O)c3ccccc32)ccc1Cl	/	/	/	-0.03	/	/	/
CCCCN1CN(S(=O)(=O)c2cccs2)c2nc3ccccc3nc21	8.4*	0.45	-4	-0.19	13480*	1328	3756*
O=c1cc(-c2ccccc2Cl)oc2c(NS(=O)(=O)c3ccccc3OC(F)(F)F)ccc(O)c12	/	/	/	-1	/	/	/
CCOc1ccccc1NC(=O)CCSc1nc2n[nH]c(C)c2c(=N)n1-c1ccccc1Cl	3.8*	-0.45	-2	-0.94	11132*	1584	3292*
COc1ccc(C2CC(c3ccc(OC)cc3)n3nc(N)nc3N2)cc1 (stereo unspecified)	0.009	1.6	11	0.15	/	/	/
C/C(=N\NC(=O)C(NC(=O)c1ccccc1)C(C)C)c1ccccc1 (stereo unspecified)	/	/	/	-1.2	/	/	/
COc1ccc(N2CCN(Cc3nc(N)nc(Nc4ccccc4OC)n3)CC2)cc1	-0.18	-0.66	9	0.81	/	/	/
c1ccc(-c2nc3ccccc3c3nncn23)cc1	7.2*	-0.48	7	/	7952*	1508	3284
C/C=C/Cn1c(SCc2ccccc2)nc2c1c(=O)[nH]c(=O)n2C	15*	0.44	9	-0.024	16256*	1572	4120*
CCSc1ncc(Cl)c(C(=O)Nc2ccc(S(=O)(=O)Nc3onc(C)c3C)cc2)n1	5.6*	-0.2	7	-0.39	11540*	1528	2632
COc1cc(-c2noc(-c3cccs3)n2)cc(OC)c1OC	0.32	-1	8	0.79	/	/	/
C=C1C(=O)[C@@]23[C@H](O)C[C@@H]4C(C)(C)CC[C@H](O)[C@@]4(C)[C@@H]2CC[C@@H]1[C@H]3O	/	/	/	-0.69	/	/	/
COc1ccccc1Nc1nc(N)nc(CN2CCN(Cc3ccccc3)CC2)n1	0.23	0.11	-5	1.5	/	/	/
Cc1ccc(NC(=O)CC2SC3=NCCN3C2=O)cc1 (stereo unspecified)	5.5*	/	17	1	6908	/	2520
CCn1c(C(=O)NCc2cccnc2)cc2sc(Cl)cc21	0.36	0.18	3	/	/	/	/
COc1ccc(Cc2noc(-c3ccc(OC)c(OC)c3)n2)cc1OC	12*	0.71	1	2	10328*	1376	5344*
CCC(C)(C)NC(=O)CN(C(=O)c1snc(C(N)=O)c1N)c1ccc2c(c1)OCCO2	6.6*	-0.91	17	0.088	4748	1392	2492
Fc1ccc(-c2nn3c(C4COc5ccccc5O4)nnc3s2)cc1 (stereo unspecified)	3.8*	-0.57	27	/	14388*	1980	3472*
SMILES	D1 mod	WNV NS2B-NS3 inh	AP ELISA ortho	hDAT+cocaine	D1 mod confirm	D1 no dopamine	Isoprot counter
O=c1cc(CN2CCC3(CC2)OCCO3)c2c(ccc3ccccc32)o1	5.4*	0.35	9	-0.96	13160*	1728	3368*
CCOC(=O)CSc1nc2c(c(=O)[nH]c(=O)n2C)n1CCCc1ccccc1	-0.066	0.21	2	-0.83	/	/	/
COCCOC(=O)c1c(C)n(C)c2ccc(OC(=O)C3CC3)cc12	1.4	-1.5	8	-0.074	/	/	/
Cc1ccc(Nc2nnc(SCc3cc(=O)n4ccsc4n3)s2)c(C)c1	2.6*	-0.24	13	0.94	6736*	1632	3068
CCOC(=O)c1c(NS(C)(=O)=O)sc2c1CCC(C)C2 (stereo unspecified)	9.2*	-0.69	5	-0.19	13356*	1660	3316*
CSc1c(-c2ccccc2)nc2ccc(Cl)cc2c1C(=O)O	/	/	/	-0.39	/	/	/
CCOC(=O)N1CCC2(CC1)C(C#N)=C(N)Oc1c2c(C)nn1-c1cccc(Cl)c1	0.97	-0.1	-8	1	/	/	/
COc1ccc(C(=O)N2CCC(=O)N(C(CO)Cc3ccccc3)CC2)cc1 (stereo unspecified)	/	/	/	0.32	/	/	/
CC(C)Nc1nc(NC(C)C)nc(Oc2ccc(/C=N/O)cc2)n1	5.3*	-0.1	19	0.42	6456*	/	2472
CCOc1ccccc1Nc1nc(N)nc(CSc2nccc(C)n2)n1	3.6*	-1.2	14	1.4	6988*	/	2448
Brc1cnc(N2CCCC2)nc1N1CCOCC1	6*	-0.14	/	0.14	18712*	1620	4252*
COc1cccc(-c2nnc3sc(C4CCCCC4)nn23)c1	5.5*	1	6	-8.3*	12024*	1460	3564*
CC1CCN(CC(O)COc2cccc(F)c2)CC1 (stereo unspecified)	-2.3	-0.69	12	-0.77	/	/	/
O=C(Nc1ccc(S(=O)(=O)NCc2ccccc2)cc1)c1ccc(Br)o1	/	/	/	-0.26	/	/	/
Cc1ccccc1NS(=O)(=O)c1cc(C(N)=O)ccc1C	/	0.82	13	-1.4	/	/	/
CCc1nnc(NC(=O)CSc2ncc(-c3ccccc3)n2CC)s1	3.5*	-0.7	1	-0.0026	8216*	1656	3040
N#Cc1cc2c(nc1SCc1cccnc1)CCCC2	9.6*	-0.41	4	0.53	12820*	1552	3440*
COc1ccc(-c2noc(-c3ccco3)n2)cc1OC	5.2*	1	-2	1	18728*	1452	3244
Cc1cccc(C)c1OCC(=O)Nn1c(C)nc2ccccc2c1=O	/	0.95	0	-0.3	/	/	/
CC(=O)OC(C(=O)NC1CCCCC1)c1cccc(C)c1 (stereo unspecified)	/	/	/	-0.87	/	/	/
Cc1cc2c(c(N)n1)c(=O)oc1ccccc12	22*	-0.18	10	-0.046	19088*	/	5100*
Cc1noc(C)c1S(=O)(=O)N1CCCC(C(=O)NCc2ccccn2)C1 (stereo unspecified)	4.2*	-0.98	17	-0.32	6380*	1568	2512
Cc1ccc(Cl)cc1N1CCN(S(=O)(=O)c2ccc3c(c2)oc(=O)n3C)CC1	/	1.6	12	1.2	/	/	/
O=C(CSCc1ccccc1)NNC(=S)Nc1cccc(Cl)c1Cl	/	/	/	0.22	/	/	/
CCn1c(=O)c(C(=O)NCc2cccnc2)c(O)c2ccccc21	4.8*	0.74	9	-8.4*	13308*	1676	2712
